Assay results published in ChEMBL document CHEMBL1121524, “Studies of hypolipidemic agents. 1. Synthesis and hypolipidemic activities of alkoxycinnamic acid derivatives” (1980).

Experiments:
Rattus norvegicus [1] = species: Rattus norvegicus; assay: Hypolipidemic activity expressed as percentage decrease in triglyceride in rat, at dosage of 50 mg for 7 days; type: functional
Summary of the method: (§1)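 Male Sprague-Dawley rats, 4 weeks old, kept on CE-2 chow for at least 1 week, then grouped (generally five per group). Compound was mixed into CE-2 powder and fed ad libitum for the stated period; controls received plain CE-2 powder. Diet level is given as mg/100 g (mg%), about equal to mg/kg/day. Total serum triglyceride was measured by the Ryan and Rasho method and reported as percent depression versus control group mean. Significance was p < 0.05.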

Rattus norvegicus [2] = species: Rattus norvegicus; assay: Tested for the hypolipidemic activity, expressed as percent decrease in serum cholesterol in rat, at dosage of 50 mg for 7 days; type: functional
Summary of the method: (§2)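 Male Sprague-Dawley rats, 4 weeks old, kept on CE-2 chow for at least 1 week, then grouped (generally five per group). Compound was mixed into CE-2 powder and fed ad libitum for the stated period; controls received plain CE-2 powder. Diet level is given as mg/100 g (mg%), about equal to mg/kg/day. Total serum cholesterol was measured by the Zak et al. method and reported as percent depression versus control group mean. Significance was p < 0.05.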

Rattus norvegicus [3] = assay: In vivo hypolipidemic activity, expressed as percent decrease in serum triglyceride in rat, at dosage of 20 mg for 7 days.
Rattus norvegicus [4] = assay: In vivo hypolipidemic activity, expressed as percent decrease in serum cholesterol in rat, at dosage of 20 mg for 7 days.; type: functional; summary of the method: as §2
Rattus norvegicus [5] = species: Rattus norvegicus; assay: Hypolipidemic activity, expressed as percent decrease in serum cholesterol in rat, at dosage of 100 mg for 7 days by Zak et al method; type: functional; summary of the method: as §2
Rattus norvegicus [6] = assay: In vivo hypolipidemic activity, expressed as percent decrease in Triglyceride in rat, at dosage of 100 mg for 7 days.; type: functional; summary of the method: as §1

SMILES	Decrease (Rattus norvegicus [1])	Decrease (Rattus norvegicus [2])	Decrease (Rattus norvegicus [3])	Decrease (Rattus norvegicus [4])	Decrease (Rattus norvegicus [5])	Decrease (Rattus norvegicus [6])
CCCCCCCCCCCCCCOc1ccc(/C(C)=C/C(=O)O)cc1	41%	5%				
C/C(=C\c1ccc(Oc2ccccc2)cc1)C(=O)O			15%	8%		
CCCCCCCCCCCCOc1ccc(/C=C/C(=O)OCCCl)cc1	46%	16%				
CCCCCCCCOc1ccc(/C=C/C(=O)OCCCl)cc1					5%	
CCCCCCCCCCCCCCCCCCOc1ccc(/C=C/C(=O)O)cc1	9%	0%				
CCCCOc1ccc(/C=C/C(=O)OCCCl)cc1					0%	26%
CCCCCCCCCCCCOc1ccc(/C=C(\C)C(=O)OCC2COC(C)(C)O2)cc1 (centres undefined)	41%	16%				
CCCCCCCCCCCCCCOc1ccc(/C=C/C(=O)O)cc1	0%	7%				
CCCCCCCCCCCCCCCCOc1ccc(/C=C/C(=O)OCCS(=O)(=O)[O-])cc1.[Na+]					17%	47%
CCCCOc1ccc(/C=C/C(=O)OCCS(=O)(=O)[O-])cc1.[Na+]					-1%	9%
CCCCCCCCCCCCCCOc1ccc(/C=C(\C)C(=O)OCCC(=O)OC)cc1	37%	30%	7%	-1%		
CCCCCCCCCCCCCCOc1ccc(/C=C/C(=O)OCCO)cc1	24%	10%				
C=C(C)C(=O)OCCCOC(=O)/C=C/c1ccc(OCCCCCCCCCCCCCCCC)cc1					16%	0%
C/C(=C\c1ccc(Oc2ccccc2)cc1)C(=O)OCCCl	-6%	14%	22%	15%		
C/C(=C\c1ccc(-c2ccc(Cl)cc2)cc1)C(=O)OCC(O)CO (centres undefined)	18%	11%				
CCCCCCCCCCCCCOc1ccc(/C=C(\C)C(=O)O)cc1	-4%	13%				
C=C(C)C(=O)OCCOC(=O)/C=C/c1ccc(OCc2ccccc2)cc1					13%	33%
C=C(C)C(=O)OCCOC(=O)/C=C/c1ccc(OCCCCCCCC)cc1					16%	-11%
CCCCCCCCCCCCCCCCOc1ccc(/C=C/C(=O)OCCBr)cc1					7%	6%

SMILES	Decrease (Rattus norvegicus [1])	Decrease (Rattus norvegicus [2])	Decrease (Rattus norvegicus [3])	Decrease (Rattus norvegicus [4])	Decrease (Rattus norvegicus [5])	Decrease (Rattus norvegicus [6])
O=C(/C=C/c1ccc(Oc2ccccc2)cc1)OCC(O)CO (centres undefined)	29%	11%	26%	15%		
CCCCCCCCCCCCCCCCCCOc1ccc(/C=C/C(=O)OCCCCl)cc1	3%	9%				
CCCCCCCCCCCCCCOc1ccc(/C=C(\C)C(=O)OCC)cc1	34%	7%	37%	6%		
CCCCCCCCCCCCCCCCOc1ccc(/C=C/C(=O)OCCCCl)cc1	48%	5%	38%	1%	22%	44%
CCCCCCCCCCCCCOc1ccc(/C=C(\C)C(=O)OCC(O)CO)cc1 (centres undefined)	53%	30%				
COc1ccc(/C=C/C(=O)OCCCl)cc1					0%	
CCCCOc1ccc(/C=C/C(=O)OCCBr)cc1					9%	26%
CCCCCCCCCCCCCCOc1ccc(/C=C(\C)C(=O)OCC(O)COC(=O)c2cccnc2)cc1 (centres undefined)	33%	4%				
CCCCCCCCCCCCOc1ccc(/C=C(\C)C(=O)OCCCl)cc1	42%	21%				
C=C(C)C(=O)OCCOC(=O)/C=C/c1ccc(OCCCCCCCCCCCC)cc1	34%	13%				
C/C(=C\c1ccc(Oc2ccccc2)cc1)C(=O)OCC(O)CO (centres undefined)	4%	14%	-1%	7%		
CCCCCCCCCCCCCCCCCCOc1ccc(/C=C(\C)C(=O)OCCCO)cc1	14%	13%				
CCCCCCCCCCCCCCCCOc1ccc(/C=C/C(=O)OCCO)cc1			26%	18%	24%	57%
C=CC(=O)OCCOC(=O)/C=C/c1ccc(OCCCCCCCCCCCCCCCC)cc1					6%	
C/C(=C\c1ccc(-c2ccccc2)cc1)C(=O)OCC(O)CO (centres undefined)	-17%	16%				
C=C(C)C(=O)OCCOC(=O)/C=C(\C)c1ccc(OCCCCCCCCCCCCCCCC)cc1					11%	12%
C=COC(=O)/C=C/c1ccc(OCCCCCCCC)cc1					-6%	
CCCCCCCCCCCCCCCCOc1ccc(/C=C(\C)C(=O)OCC2COC(C)(C)O2)cc1 (centres undefined)	3%	1%				
C/C=C/C(=O)OCCOC(=O)/C=C/c1ccc(OCCCCCCCCCCCCCCCC)cc1					3%	11%

SMILES	Decrease (Rattus norvegicus [1])	Decrease (Rattus norvegicus [2])	Decrease (Rattus norvegicus [3])	Decrease (Rattus norvegicus [4])	Decrease (Rattus norvegicus [5])	Decrease (Rattus norvegicus [6])
CCCCCCCCCCCCCCCCOc1ccc(/C=C(\C)C(=O)O)cc1	25%	17%	1%	9%		
CCCCCCCCCCCCCCOc1ccc(/C=C(\C)C(=O)OCCOC(=O)/C(C)=C/c2ccc(OCCCCCCCCCCCCCC)cc2)cc1	-9%	-1%				
CCCCCCCCCCCCCCOc1ccc(/C=C(\C)C(=O)OCC(O)COC(=O)/C(C)=C/c2ccc(OCCCCCCCCCCCCCC)cc2)cc1 (centres undefined)	6%	6%				
CCCCCCCCCCCCCCOc1ccc(/C=C/C(=O)OCC(O)CO)cc1 (centres undefined)	24%	26%				
CCCCCCCCCCCCCCOc1ccc(/C=C(\C)C(=O)OC(CO)CO)cc1	38%	9%				
CCCCCCCCCCOc1ccc(/C=C(\C)C(=O)O)cc1	43%	16%				
CCCCCCCCCCCCCCOc1ccc(/C=C/C(=O)OCCCl)cc1	-1%	11%				
CCCCCCCCOc1ccc(/C=C(\C)C(=O)O)cc1	8%	10%				
CCCCOc1ccc(/C=C/C(=O)OCCO)cc1					9%	26%
CCCCCCCCCCCCCCCCOc1ccc(/C=C(\C)C(=O)Oc2ccccc2)cc1	46%	12%				
O=C(/C=C/c1ccc(OCc2ccccc2)cc1)OCCCl					-3%	
C=CCOc1ccc(/C=C/C(=O)OCCCl)cc1					-9%	26%
CCCCCCCCCCCCOc1ccc(/C=C(\C)C(=O)OCCS(=O)(=O)[O-])cc1.[Na+]	63%	27%				
O=C(/C=C/c1ccc(Oc2ccccc2)cc1)OCCCl			21%	18%		
CCCCOc1ccc(/C=C/C(=O)OCCN2CCCCC2)cc1.Cl					3%	2%
O=C(O)/C=C/c1ccc(Oc2ccccc2)cc1	34%	15%	14%	14%		
CCCCCCCCCCCCCCOc1ccc(/C=C(\C)C(=O)OCC(O)CO)cc1 (stereo in doubt; 98)	9%	-2%				
CCOC(=O)C(C)(C)Oc1ccc(Cl)cc1 [CLOFIBRATE]	35%	14%			22%	41%
